Screens deposited in PubChem by several laboratories.
Only some compounds are listed: those with a hit (about 1.7% of all), similar ones and a draw of the others.
STEP inh: inhibitors of human striatal-enriched phosphatase STEP | 0.25% of 360,000 active | recombinant STEP, OMFP fluorogenic substrate, fluorescence | inhibition, % at 20 µM | AID 588621;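 active = inhibition at 20 µM, scaled per plate between control wells, above about 37%, limit read from the data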
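System: STEP phosphatase, cell-free reaction; Buffer or medium: Bis-Tris pH 6.0 buffer with DTT, detergent; Incubation: 20 min at room temperature, dark; Measured by: fluorescence, 480/540 nm.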
Scp1 inh: inhibitors of human Scp-1 phosphatase. 0.88% of 340,000 active. Recombinant Scp1, phosphopeptide, malachite green phosphate absorbance. Q9GZU7. AID 493091. inhibition, % at 20 µM;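 active = inhibition above about 50% at 20 µM, limit read from the data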
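Material – SCP-1 phosphatase catalytic domain, residues 76-261 · Buffer or medium – Acidic Tris acetate buffer with magnesium and detergent · Also added – Phospho 17-mer peptide substrate · Compound – single 20 µM dose, 1% DMSO · Times – 45 min room-temperature reaction, 5 min colour, 30 min stabiliser · Technique – Phosphate-binding colour reagent, absorbance read at 630 nm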
Pemphigus Ab inh: inhibitors of pemphigus antibody binding to human desmoglein-3; 0.48% of 310,000 active; binding (percent of control), % at 10 µM; DSG3-coupled beads, scFv-anti-DSG3-GFP binding, flow cytometry; stronger effect = lower value; AID 588358;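 active = binding more than 3 SD below its plate's average and above zero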;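 note: hits lower antibody fragment binding to DSG3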
Target sequence (P32926 whole entry, looked up, the tested form may be a part): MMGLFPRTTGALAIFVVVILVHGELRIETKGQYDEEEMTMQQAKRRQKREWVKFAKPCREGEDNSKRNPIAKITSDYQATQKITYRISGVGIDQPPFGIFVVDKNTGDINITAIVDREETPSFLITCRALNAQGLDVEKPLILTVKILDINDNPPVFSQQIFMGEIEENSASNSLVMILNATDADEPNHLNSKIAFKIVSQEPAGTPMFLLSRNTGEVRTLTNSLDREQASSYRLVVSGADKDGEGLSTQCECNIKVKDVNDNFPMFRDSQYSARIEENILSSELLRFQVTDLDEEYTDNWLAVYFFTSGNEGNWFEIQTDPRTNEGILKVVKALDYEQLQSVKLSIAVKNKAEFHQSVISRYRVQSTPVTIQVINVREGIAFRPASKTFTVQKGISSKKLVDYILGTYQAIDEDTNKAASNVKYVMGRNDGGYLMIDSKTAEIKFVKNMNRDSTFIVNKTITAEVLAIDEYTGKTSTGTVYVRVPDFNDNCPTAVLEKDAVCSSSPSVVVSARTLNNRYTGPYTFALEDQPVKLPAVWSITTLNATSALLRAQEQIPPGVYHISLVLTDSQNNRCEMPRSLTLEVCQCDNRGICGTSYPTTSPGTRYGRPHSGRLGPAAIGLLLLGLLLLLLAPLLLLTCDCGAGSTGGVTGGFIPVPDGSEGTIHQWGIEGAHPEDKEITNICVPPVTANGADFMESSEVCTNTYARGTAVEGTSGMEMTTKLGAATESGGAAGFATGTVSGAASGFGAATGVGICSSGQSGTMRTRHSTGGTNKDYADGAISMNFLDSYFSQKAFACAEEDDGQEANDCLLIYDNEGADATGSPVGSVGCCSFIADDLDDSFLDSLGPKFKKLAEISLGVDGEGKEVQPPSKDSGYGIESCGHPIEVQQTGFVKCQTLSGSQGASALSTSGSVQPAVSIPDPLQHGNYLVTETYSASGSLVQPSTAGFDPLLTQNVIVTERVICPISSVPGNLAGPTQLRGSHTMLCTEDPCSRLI
SUMO1-SIM PPI: alters human SUMO1 binding to SIM partners. SUMO1 binding to a labelled peptide, TR-FRET, 1 h. AID 602429. 0.33% of 360,000 active. inhibition, % at 20 µM. P63165; in the data active = inhibition above about 37%
LMPTP block: LMPTP (human) inhibition; 0.22% of 360,000 active; AID 651560; recombinant LMPTP-A, OMFP fluorogenic substrate, fluorescence intensity; inhibition, % at 20 µM; P24666;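 active = compounds that cut the enzyme signal by at least half of the control window in the single-dose screen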
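test system = LMPTP-A | amount = 0.625 nM LMPTP-A final | reagent = fluorogenic phosphatase substrate OMFP at 400 µM final | incubation = 50 min at room temperature | benchmarks = no-enzyme low control, uninhibited high control | medium = Bis-Tris pH 6.0, DTT, detergent | signal = fluorescence intensity of OMFP turnover product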
Scp-1 conf: Scp-1 (human) inhibition, single-dose confirmed; shares compounds with Scp1 inh; recombinant SCP-1 catalytic domain, phosphate release, malachite green absorbance; inhibition, % at 20 µM; 61% of 2,500 active; AID 540281
MG interference: interferes with malachite green readout, flagging false Scp-1 hits | shares compounds with Scp1 inh | Colorimetric interference counterscreen, malachite green absorbance 630 nm | apparent inhibition (interference), % at 20 µM | 2,500 tested, under 10 active;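 note: compounds added after enzyme reaction finished so only phosphate colour detection is probed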
Scp1 DSF: validation of human Scp-1 inhibitors by thermal shift binding. shares compounds with Scp1 inh. Recombinant SCP1, Sypro Orange thermal shift Tm. thermal shift relative to vanadate control, % at 40 µM. 25% of 1,500 active. AID 540329;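 active = substances whose mean melting-temperature shift, as a percentage of the reference inhibitor's shift, reaches about 5.3%, limit read from the data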
STEP conf: confirmation of human STEP phosphatase inhibitors; shares compounds with STEP inh; AID 623866; inhibition, % at 20 µM; 32% of 520 active; recombinant STEP, OMFP fluorogenic substrate, fluorescence; call rule not given here
Hits are given with their value; i = inactive; nt = no result shown.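 Rule for the calls, unless noted: active = inhibition of at least 30% at 20 µM; inactive = the rest.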

SMILES	STEP inh	Scp1 inh	Pemphigus Ab inh	SUMO1-SIM PPI	LMPTP block	Scp-1 conf	MG interference	Scp1 DSF	STEP conf
c1ccc(-c2csc3ncnc(NCCCN4CCOCC4)c23)cc1	i	i	i	i	i	nt	nt	nt	nt
Cc1cccc(Nc2nn3c(=O)c4ccccc4nc3s2)c1	96	106	i	i	i	69	i	i	29
Cc1ccc(NC(=O)CN2C(=O)S/C(=C\c3ccc(OCC(=O)O)c(Br)c3)C2=O)cc1	71	72	i	i	i	58	i	i	61
CC1CCCC(NC(=O)CN2C(=O)NC(Cc3c[nH]c4ccccc34)C2=O)C1C (stereo not given)	i	i	i	i	i	nt	nt	nt	nt
COc1cc(/C=N/NC(=O)c2ccccc2O)ccc1OCC(=O)Nc1ccccc1	62	63	i	i	i	70	i	i	83
Cc1ccc2oc(-c3cc(NC(=O)c4ncn[nH]4)ccc3O)nc2c1	78	85	i	i	i	81	i	i	i
COc1ccc2cc3c(N)nn(C(=O)c4cccc(F)c4)c3nc2c1	96	96	i	85	i	60	i	i	21
O=C(COc1ccc(/C=N/NC(=O)c2ccccc2O)cc1)Nc1ccccc1	85	65	i	i	67	65	i	i	24
O=C(O)Cc1cccc(=O)c(O)c1C(=O)O	68	79	i	i	i	54	i	6.3	88
Cc1nc2cc(-c3ccc(Br)cc3)[nH]n2c(=O)c1Cl	97	96	i	i	i	i	i	nt	i
O=C(N/N=C/c1cccnc1)c1ccc(NC(=O)c2cccc(Cl)c2)cc1	94	70	i	61	i	72	i	8.4	61
COc1cc(/C=C(\C#N)C(=O)Nc2cccc(C(=O)O)c2)ccc1OCc1ccc(C)cc1	61	86	i	i	i	72	i	i	i
Cc1[nH]c2ccccc2c1C(=O)COC(=O)c1c(-c2c(F)cccc2Cl)noc1C	i	i	i	i	i	nt	nt	nt	nt
COc1ccc2cc(C(=O)Nc3ccc(F)cc3)sc(=O)c2c1OC	49	56	nt	i	i	41	i	i	i
CCCCOc1ccc(C(=O)NCc2ccccn2)cc1	i	i	i	i	i	nt	nt	nt	nt
O=C(Nc1nc2ccsc2c(=O)s1)c1ccc(Cl)cc1	96	103	i	i	54	72	i	i	i
CC(=O)c1ccc(S(=O)(=O)Nc2cccc(-n3cnnn3)c2)cc1	97	77	nt	i	i	65	i	i	99
Cc1cc(=O)oc2cc(NC(=O)c3cccc(F)c3)ccc12	91	63	i	i	i	35	i	i	i
COC(=O)COc1ccc(/C=C2/SC(=O)N(CC(=O)N3CCCC3)C2=O)cc1Br	i	i	i	i	i	nt	nt	nt	nt
CN(C)c1ccc(C(=O)OCC(=O)Nc2ccc(S(N)(=O)=O)cc2)cc1	40	99	i	58	i	75	i	11	101
O=c1cc(CCl)nc2sc3ccccc3n12	i	i	nt	i	i	nt	nt	nt	nt
CCOc1ccc(N=C2NC(=O)S/C2=C\c2ccc(Cl)cc2)cc1	51	112	i	i	i	41	i	i	i
CCCc1cc(=O)oc2cc(OCC(=O)Nc3ccc(S(N)(=O)=O)cc3)ccc12	69	100	i	55	84	85	i	i	65
Fc1cccc(NCCc2c[nH]c3ccccc23)n1	i	i	i	i	i	nt	nt	nt	nt
CC(=O)c1ccc(C(=O)N2CCC(CO)(Cc3cccc(C(F)(F)F)c3)CC2)cc1	i	i	i	i	i	nt	nt	nt	nt
SMILES	STEP inh	Scp1 inh	Pemphigus Ab inh	SUMO1-SIM PPI	LMPTP block	Scp-1 conf	MG interference	Scp1 DSF	STEP conf
CCCCN(CC)Cc1ccc(CNC(=S)Nc2ccc(C)cc2Cl)o1	i	i	i	i	i	nt	nt	nt	nt
CCOc1cc(/C=C2\C(=N)N3N=C(S(=O)(=O)CC)SC3=NC2=O)ccc1OC(=O)c1ccco1	i	i	i	i	i	nt	nt	nt	nt
C=CCn1c(SCC(=O)NC2CCCCC2)nnc1-c1cccnc1	i	i	i	i	i	nt	nt	nt	nt
CCOc1ccc(/C=N/NC(=O)c2cc3c(OC)cccc3[nH]2)cc1	89	79	i	i	i	58	i	6.4	41
O=C(Nc1ccc2oc(-c3ccccc3F)nc2c1)c1ccc([N+](=O)[O-])o1	99	101	i	98	90	95	i	i	i
COC(=O)c1ccc(C(=O)Nc2ccc3c(c2)C(=O)NC3=O)cc1	94	75	i	95	i	47	i	6.0	i
CCCCNC(=O)c1ccc(Cn2c(=S)[nH]c3c([nH]c4ccc(OC)cc43)c2=O)cc1	i	i	i	i	i	nt	nt	nt	nt
Cc1ccc(-n2nc(-c3cccnc3)cc2C(=O)N2CCOCC2)c(C)c1	i	i	i	i	i	nt	nt	nt	nt
COc1ccc2cc(C(=O)Nc3ccc(Cl)cc3)sc(=O)c2c1OC	59	92	i	i	i	65	i	i	i
CCCN(CCC)CC(O)CN1C(=O)NC(C)(C)C1=O (stereo not given)	i	i	i	i	i	nt	nt	nt	nt
Cc1ccc(NC(=O)N2CCC(NC(=O)c3ccco3)CC2)cc1	i	i	nt	i	i	nt	nt	nt	nt
O=C(N/N=C/c1ccccc1F)c1cc2c(ccc3ccccc32)o1	97	103	i	i	i	67	i	i	i
Cc1ccc(C(=O)C(c2ccccc2)N2Cc3ccccc3C2=N)cc1 (stereo not given)	i	i	i	i	i	nt	nt	nt	nt
NC(=O)NC(CC(=O)OCC(=O)Nc1nnc(-c2ccccc2)o1)c1ccc(Cl)cc1 (stereo not given)	i	nt	i	i	i	nt	nt	nt	nt
CCOC(=O)C1=C(CN2CCN(C(=O)c3ccco3)CC2)NC(=O)NC1c1ccccc1 (stereo not given)	i	i	nt	i	i	nt	nt	nt	nt
O=C(N/N=C/C=C/c1ccccc1)c1cc2c(ccc3ccccc32)o1	66	102	i	i	63	81	i	i	i
O=C(Cn1cnc2c(nnn2-c2ccccc2)c1=O)NCc1ccc(F)cc1	77	101	i	i	i	96	i	i	i
CCOC(=O)C1CCN(C(=O)c2cc(C(C)(C)C)nn2Cc2ccccc2)CC1	i	i	i	i	i	nt	nt	nt	nt
Cc1cc(=O)oc2cc(NC(=O)c3ccc(OC(F)F)cc3)ccc12	84	87	i	i	i	79	i	i	i
CCOC(=O)c1c(NC(=O)COC(=O)c2ccccn2)sc(C)c1C	i	i	i	i	i	nt	nt	nt	nt
